We go through one compound from ChEMBL document CHEMBL6182829, “Developing peptide-based fusion inhibitors as an antiviral strategy utilizing coronin 1 as a template” (RSC Med Chem, 2025).

Assay [1] deals with Lipid bilayer. Put plainly: Binding affinity to DOPC/DOPE/DOPG (60/30/10 mol%) small unilamellar vesicles assessed as membrane organization and dynamic by measuring increase in fluorescence intensity at 1:100 compound: lipid concentration by tryptophan fluorescence based spectrofluorometric analysis. An outline of the steps: (§1)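 Tryptophan fluorescence spectra of the peptide recorded in buffer and with SUVs. Lipid:peptide 100:1, total lipid 200 μM, in 10 mM TES, 100 mM NaCl, 1 mM CaCl2, 1 mM EDTA, pH 7.4. At least three independent measurements averaged.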

For assay [2], the system named is Lipid bilayer. The assay can be described thus: Disruption of interfacial region in DOPC/DOPE/DOPG/CH (50/30/10/10 mol%) small unilamellar vesicles at 2 to 10 uM by TMA-DPH based fluorescence anisotropy. The settings on record: dose 2-10 µM. In short, it runs like this:
(§2)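 TMA-DPH steady-state anisotropy in SUVs (200 μM total lipid) across a range of peptide concentrations. Excitation 360 nm, emission 428 nm, 5 nm slits. Buffer 10 mM TES, 100 mM NaCl, 1 mM CaCl2, 1 mM EDTA, pH 7.4, 37 °C. Anisotropy from polarised intensities with G-factor correction; mean ± S.E. of at least three measurements.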
In general terms: Polarisation of emitted light reports the rotation of a fluorescent probe.

Assay [3] concerns Lipid bilayer. The assay can be described thus: Binding affinity to DOPC/DOPE/DOPG/CH (40/30/10/20 mol%) small unilamellar vesicles assessed as membrane organization and dynamic by measuring increase in fluorescence intensity at 1:100 compound: lipid concentration by tryptophan fluorescence based spectrofluorometric analysis. An outline of the steps:
as §1

For assay [4], the system named is Influenza A virus H3N2. Put plainly: Antiviral activity against Influenza A virus X-31 (H3N2) infected in human A549 cells assessed as reduction in viral M1 protein expression level incubated for 48 hrs post infection by Western blot analysis. The class given is functional, organism-based. An outline of the steps:
(§3)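 Cells seeded at 0.25 × 10^6 per well and co-infected with virus–peptide mixtures as in the CPE assay. Lysed in RIPA with protease inhibitor 48 h post-infection, protein by BCA. Run on 12% SDS-PAGE, transferred to PVDF, blocked in 3% milk. Probed with anti-M1 (1:1000) and HRP anti-mouse IgG (1:10 000); β-actin as loading control after stripping.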

Assay [5] deals with Lipid bilayer. The assay can be described thus: Disruption of interfacial region in DOPC/DOPE/DOPG (60/30/10 mol%) small unilamellar vesicles at 2 to 10 uM by TMA-DPH based fluorescence anisotropy. To be noted: dose 2-10 µM. An outline of the steps: as §2
The test system of assay [6] is Influenza A virus H3N2. The assay can be described thus: Antiviral activity against Influenza A virus X-31 (H3N2) infected in human A549 cells assessed as inhibition of viral infection incubated for 48 hrs post infection by hemagglutination assay (reference value: 4 No unit). Format: functional.
Assay [7] concerns Lipid bilayer. Put plainly: Inhibition of PEG-induced DOPC/DOPE/DOPG/CH (40/30/10/20 mol%) small unilamellar vesicles assessed as content leakage at 1:100 compound: lipid concentration preincubated for 10 mins followed by PEG addition by spectrofluorometric analysis. In short, it runs like this:
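Leakage read as loss of fluorescence from vesicles co-encapsulating 8 mM TbCl3 and 80 mM DPA, external probe removed. Lipid 200 μM; peptide 2 μM added 10 min before 6% (w/v) PEG at 37 °C. 100% leakage set with 0.1% (w/v) Triton X-100.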

In assay [8] the test system is Influenza A virus H3N2. The assay can be described thus: Antiviral activity against Influenza A virus X-31 (H3N2) infected in human A549 cells assessed as reduction in virus-induced cytopathic effect preincubated for 48 hrs followed by viral infection for 45 mins by light microscopic analysis. Format: functional, organism-based. The settings on record: time 2925.0 min. An outline of the steps: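 A549 cells infected with virus–peptide mixtures at increasing peptide concentrations, then assessed by light microscopy for cytopathic effect 48 h after infection.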

For assay [9], the system named is Lipid bilayer. The assay can be described thus: Inhibition of PEG-induced DOPC/DOPE/DOPG (60/30/10 mol%) small unilamellar vesicles assessed as lipid mixing at 1:100 compound: lipid concentration preincubated for 10 mins followed by PEG addition by spectrofluorometric analysis (reference value: 57.4 +/- 2.2 %). In short, it runs like this: (§4)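 Lipid mixing followed as FRET dilution. Vesicles carrying 0.8 mol% NBD-PE and Rh-PE mixed 1:9 with probe-free vesicles at 200 μM lipid. Peptide 2 μM added 10 min before 6% (w/v) PEG at 37 °C. NBD donor intensity rise recorded over time; TX-100 defines complete mixing.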

For assay [10], the system named is Lipid bilayer. Put plainly: Binding affinity to DOPC/DOPE/DOPG/CH (50/30/10/10 mol%) small unilamellar vesicles assessed as membrane organization and dynamic by measuring increase in fluorescence intensity at 1:100 compound: lipid concentration by tryptophan fluorescence based spectrofluorometric analysis. An outline of the steps:
as §1

In assay [11] the test system is Lipid bilayer. The assay can be described thus: Inhibition of PEG-induced DOPC/DOPE/DOPG/CH (50/30/10/10 mol%) small unilamellar vesicles assessed as content mixing at 1:100 compound: lipid concentration preincubated for 10 mins followed by PEG addition by fluorescence based analysis (reference value: 11.4 +/- 0.4 %). In short, it runs like this:
(§5)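 Content mixing by Tb3+/DPA complex fluorescence. Vesicles loaded with 8 mM TbCl3 or 80 mM DPA, external probe removed by gel filtration. Mixed 1:1 at 200 μM lipid; peptide 2 μM added 10 min before 6% (w/v) PEG, 37 °C. Normalised to co-encapsulated and detergent-treated samples.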

In assay [12] the test system is Lipid bilayer. The assay can be described thus: Inhibition of PEG-induced DOPC/DOPE/DOPG/CH (40/30/10/20 mol%) small unilamellar vesicles assessed as content mixing at 1:100 compound: lipid concentration preincubated for 10 mins followed by PEG addition by spectrofluorometric analysis relative to control. An outline of the steps: as §5
Assay [13] deals with Influenza A virus H3N2. Put plainly: Antiviral activity against Influenza A virus X-31 (H3N2) infected in MDCK cells assessed as reduction in viral M1 protein expression level incubated for 48 hrs post infection by Western blot analysis. The class given is functional, organism-based. In short, it runs like this: as §3
Assay [14] concerns Lipid bilayer. Put plainly: Reduction of apparent rotational correlation time in DOPC/DOPE/DOPG/CH (40/30/10/20 mol%) small unilamellar vesicles at 2 to 10 uM by TMA-DPH anisotropy analysis. The settings on record: dose 2-10 µM. In short, it runs like this:
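Apparent rotational correlation time of TMA-DPH from the Perrin equation, combining steady-state anisotropy and mean lifetime with r0 = 0.4. SUVs at 200 μM lipid with varying peptide, in TES/NaCl/CaCl2/EDTA buffer pH 7.4 at 37 °C; at least three measurements.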

Assay [15] concerns Influenza A virus H3N2. The assay can be described thus: Antiviral activity against Influenza A virus X-31 (H3N2) infected in human A549 cells assessed as inhibition of viral infection preincubated for 48 hrs followed by viral infection for 45 mins by MTT assay. Format: functional, organism-based. The settings on record: X-31, A549. In short, it runs like this:
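A549 or MDCK cells seeded 1.5 × 10^4 per well, grown 24 h. Virus premixed with two-fold serial peptide dilutions in serum-free medium with trypsin (2.5 μg ml-1). Cells infected 45 min at 37 °C, washed, then kept 48 h in medium with 0.1% FBS, 0.3% BSA and trypsin. MTT 4 h, absorbance 570 nm. CPE inhibition normalised to cell and virus controls, dose-response fit for EC50; at least 3 sets.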

In assay [16] the test system is Lipid bilayer. The assay can be described thus: Inhibition of PEG-induced DOPC/DOPE/DOPG/CH (40/30/10/20 mol%) small unilamellar vesicles assessed as lipid mixing at 1:100 compound: lipid concentration preincubated for 10 mins followed by PEG addition by spectrofluorometric analysis (reference value: 92.7 +/- 3.7 %). In short, it runs like this: as §4

Calls of active or inactive are those of the source. The calls are words filed in the database; no cut-off is given here. Where a SMILES comes first, the peptide text is derived from it.

Take `CC[C@H](C)[C@H](NC(=O)[C@H](CC(C)C)NC(=O)[C@H](C)NC(=O)[C@@H](NC(=O)[C@H](Cc1ccccc1)NC(=O)[C@H](CCCCN)NC(=O)[C@@H]1CCCN1C(=O)[C@H](CC(N)=O)NC(=O)[C@@H](NC(=O)[C@H](C)NC(=O)[C@H](CS)NC(=O)[C@H](Cc1ccccc1)NC(=O)CNC(=O)[C@H](CO)NC(=O)[C@H](CC(=O)O)NC(=O)[C@H](Cc1c[nH]c2ccccc12)NC(=O)[C@@H](NC(=O)[C@@H](N)[C@@H](C)O)[C@@H](C)O)C(C)C)C(C)C)C(=O)N[C@@H](CS)C(=O)N[C@@H](CC(=O)O)C(=O)N[C@@H](Cc1c[nH]c2ccccc12)C(=O)N[C@@H](CO)C(=O)NCC(=O)O` (H-TTWDSGFCAVNPKFVALICDWSG-OH): the outcome in the assay on Lipid bilayer [1], in the assay on Lipid bilayer [2], in the assay with Lipid bilayer [3], with Lipid bilayer [5], in the assay with Lipid bilayer [10] and with Lipid bilayer [14] was Active. Moreover, the Activity entry with Influenza A virus H3N2 [4] was “Dose-dependent-effect”; in the assay on Influenza A virus H3N2 [6], 0; in the assay with Influenza A virus H3N2 [8], “Dose-dependent-effect”; in the assay on Influenza A virus H3N2 [13] it was “Dose-dependent-effect”. Also, the inhibition entry in the assay on Lipid bilayer [7] was “inactive”. Besides, the inhibition was 69% with Lipid bilayer [9], 8.1% with Lipid bilayer [11], 33% in the assay on Lipid bilayer [12] and 100% in the assay on Lipid bilayer [16]. The concentration for a half-maximal effect (EC50) with Influenza A virus H3N2 [15] is approximately 20.4 µM.

The term inhibition denotes the drop in the measured response relative to a control, in per cent. Usually EC50 stands for the concentration that produces a half-maximal response.
